Results from article PMC8081235 (Biochemistry, 2020).
Positions count from the first letter of the chain named. Where two headings read alike, the source gives them in different places.

Legend:
PLC-γ1 (D1165H) [1] = molecular target: T1, PLC-γ1 (D1165H) (Rattus norvegicus, UniProt P10686, D1165H); assay: IC50 measurement with XY-69 in liposomes; type: biochemical; conditions: for inhibition of PLC-γ1: statement in conclusions, relative to ATP
T1 sequence (P10686 1-1290 D1165H): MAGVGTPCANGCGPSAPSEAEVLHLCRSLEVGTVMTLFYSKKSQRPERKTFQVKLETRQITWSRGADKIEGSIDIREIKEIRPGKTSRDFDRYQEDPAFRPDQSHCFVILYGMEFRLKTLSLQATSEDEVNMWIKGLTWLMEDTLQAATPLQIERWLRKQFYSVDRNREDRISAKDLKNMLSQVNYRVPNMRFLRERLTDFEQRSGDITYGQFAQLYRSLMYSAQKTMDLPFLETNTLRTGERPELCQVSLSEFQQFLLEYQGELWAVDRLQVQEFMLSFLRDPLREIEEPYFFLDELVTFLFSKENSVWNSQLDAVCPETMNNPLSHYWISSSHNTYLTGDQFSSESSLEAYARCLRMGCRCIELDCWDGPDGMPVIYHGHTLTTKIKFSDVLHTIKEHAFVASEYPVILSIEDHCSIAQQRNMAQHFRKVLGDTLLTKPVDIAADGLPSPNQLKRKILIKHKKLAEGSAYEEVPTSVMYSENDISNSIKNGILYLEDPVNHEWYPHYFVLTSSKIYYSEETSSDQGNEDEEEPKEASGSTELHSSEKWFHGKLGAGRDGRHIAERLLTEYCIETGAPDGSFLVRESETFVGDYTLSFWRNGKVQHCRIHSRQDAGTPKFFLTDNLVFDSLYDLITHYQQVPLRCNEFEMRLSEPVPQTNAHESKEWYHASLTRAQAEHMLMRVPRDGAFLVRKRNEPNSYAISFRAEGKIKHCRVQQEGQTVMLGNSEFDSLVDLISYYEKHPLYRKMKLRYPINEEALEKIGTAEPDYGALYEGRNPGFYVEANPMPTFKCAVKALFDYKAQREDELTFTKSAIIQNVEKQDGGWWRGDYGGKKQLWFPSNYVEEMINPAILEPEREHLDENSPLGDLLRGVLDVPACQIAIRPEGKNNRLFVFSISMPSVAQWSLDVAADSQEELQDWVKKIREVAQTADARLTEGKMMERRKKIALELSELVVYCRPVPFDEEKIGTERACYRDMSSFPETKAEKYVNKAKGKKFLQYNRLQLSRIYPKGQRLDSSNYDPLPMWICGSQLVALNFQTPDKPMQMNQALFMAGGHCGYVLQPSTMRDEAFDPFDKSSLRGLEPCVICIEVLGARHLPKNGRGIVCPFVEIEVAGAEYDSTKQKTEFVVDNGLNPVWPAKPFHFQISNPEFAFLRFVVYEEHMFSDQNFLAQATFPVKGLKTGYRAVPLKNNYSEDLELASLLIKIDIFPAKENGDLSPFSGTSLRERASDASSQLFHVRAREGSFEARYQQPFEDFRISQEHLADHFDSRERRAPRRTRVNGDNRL

PLC-γ1 (D1165H) [2] = molecular target: T1, PLC-γ1 (D1165H); assay: Pilot high-throughput screen of LOPAC1280 with XY-69 in liposomes; type: biochemical
In short: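 Screening was run in duplicate in 384-well format with test compounds at 10 μM. Purified PLC-γ1 (D1165H), 1 nM final, was preincubated 15 min at room temperature, then liposomes were added (final PE 220 μM, PIP₂ 20 μM, XY-69 0.5 μM). After 1 h the reaction was quenched with EGTA, pH 10.3, and read 30 min later (ex 485/em 520 nm). Full-inhibition controls were EGTA 10 mM and aurintricarboxylic acid 50 μM.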

[3] = stated without experiment or reference; cited from earlier work
PLCs = conditions: purified enzymes and intact cells; pan-inhibitors ref 24; cited from earlier work
wild-type PLC-γ1 [4] = molecular target: T2, wild-type PLC-γ1 (Rattus norvegicus, UniProt P10686); assay: Isothermal titration calorimetry; type: binding; conditions: ITC, 25 °C
T2 sequence (P10686 2-1290): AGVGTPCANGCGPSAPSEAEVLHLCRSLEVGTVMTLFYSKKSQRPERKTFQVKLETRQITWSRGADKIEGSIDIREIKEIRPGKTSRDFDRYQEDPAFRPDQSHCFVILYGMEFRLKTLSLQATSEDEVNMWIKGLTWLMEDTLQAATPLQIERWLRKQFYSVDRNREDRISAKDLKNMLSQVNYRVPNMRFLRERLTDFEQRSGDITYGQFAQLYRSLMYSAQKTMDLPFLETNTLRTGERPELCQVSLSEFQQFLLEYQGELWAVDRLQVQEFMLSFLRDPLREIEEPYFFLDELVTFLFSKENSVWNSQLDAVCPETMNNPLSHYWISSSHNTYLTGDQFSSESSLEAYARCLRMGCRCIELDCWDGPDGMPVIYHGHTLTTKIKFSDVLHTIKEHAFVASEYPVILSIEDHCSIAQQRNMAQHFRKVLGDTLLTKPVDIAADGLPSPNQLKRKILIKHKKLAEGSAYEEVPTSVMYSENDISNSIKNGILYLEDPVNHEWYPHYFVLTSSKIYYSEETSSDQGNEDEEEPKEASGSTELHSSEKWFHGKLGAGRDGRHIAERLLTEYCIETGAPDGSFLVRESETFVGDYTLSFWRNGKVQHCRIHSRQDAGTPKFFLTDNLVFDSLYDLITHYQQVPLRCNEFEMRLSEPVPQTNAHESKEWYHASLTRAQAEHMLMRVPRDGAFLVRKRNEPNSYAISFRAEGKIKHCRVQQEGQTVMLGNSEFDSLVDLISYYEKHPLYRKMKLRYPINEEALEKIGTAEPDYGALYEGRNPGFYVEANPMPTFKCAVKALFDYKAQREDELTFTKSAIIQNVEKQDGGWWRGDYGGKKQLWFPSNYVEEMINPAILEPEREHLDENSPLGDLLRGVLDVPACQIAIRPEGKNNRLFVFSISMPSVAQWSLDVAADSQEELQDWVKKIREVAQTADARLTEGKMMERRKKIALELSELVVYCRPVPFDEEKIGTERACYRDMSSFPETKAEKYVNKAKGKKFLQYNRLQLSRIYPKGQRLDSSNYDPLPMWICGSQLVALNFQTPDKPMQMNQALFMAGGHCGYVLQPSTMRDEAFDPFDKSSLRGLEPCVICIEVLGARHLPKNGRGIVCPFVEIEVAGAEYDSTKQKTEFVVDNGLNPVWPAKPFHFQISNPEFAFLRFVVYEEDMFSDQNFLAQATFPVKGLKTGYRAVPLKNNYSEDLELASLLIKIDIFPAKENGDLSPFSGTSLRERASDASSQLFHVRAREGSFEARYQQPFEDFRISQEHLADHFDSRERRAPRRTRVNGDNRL

wild-type PLC-γ1 [5] = molecular target: T3, wild-type PLC-γ1 (Rattus norvegicus, UniProt P10686)
T3 sequence (P10686 1-1290): T1 sequence (P10686 1-1290 D1165H) with H1165D

PLC-β4 = conditions: high concentration (1 mM) ref 39; cited from earlier work
PLC-γ1 = conditions: purified PLC ref 7; cited from earlier work
PLC-β2 = conditions: purified PLC ref 7; cited from earlier work
PLC-δ1 = conditions: purified PLC ref 7; cited from earlier work
Solubility = type: physicochemical
[6] = XY-69 0.5 μM, PIP2 20 μM in liposomes

For `Nc1ncnc2c1ncn2[C@@H]1O[C@H](COP(=O)(O)OP(=O)(O)O)[C@@H](O)[C@H]1O` [ADP], the IC50 (PLC-γ1 (D1165H) [1]; [6]) was 4.3 µM and the “inhibition of PLC-γ1” value (PLC-γ1 (D1165H) [1]) was “less or no inhibition”.
With `Nc1ncnc2c1ncn2[C@@H]1O[C@H](COP(=O)(O)O)[C@@H](O)[C@H]1O` [AMP] the “inhibition of PLC-γ1” value (PLC-γ1 (D1165H) [1]) was “less or no inhibition”.
For `O=C(O)C1=CC(=C(c2ccc(O)c(C(=O)O)c2)c2ccc(O)c(C(=O)O)c2)C=CC1=O` [ATA, aurintricarboxylic acid], the “inhibition by control in pilot screen” value (PLC-γ1 (D1165H) [2]; 50 μM) is given as “Full inhibition”, the cell permeability [3] is given as “not cell permeable” and the “direct inhibition of PLCs” value (PLCs) is given as “direct inhibitors”.
With `Nc1ncnc2c1ncn2[C@@H]1O[C@H](COP(=O)(O)OP(=O)(O)OP(=O)(O)O)[C@@H](O)[C@H]1O` [ATP, adenosine triphosphate] the IC50 (PLC-γ1 (D1165H) [1]) was 0.19 µM, the Kd (wild-type PLC-γ1 [4]) was 2600 nM and the “reduction of Vmax” value (wild-type PLC-γ1 [5]; 5 μM ATP present) was 4.1 fold. For the same molecule, the “change of KM” value (wild-type PLC-γ1 [5]; 1.5 and 5 μM ATP present) was “essentially unchanged”, the cell permeability [3] was “not cell permeable” and the inhibition (PLC-β4) was “inhibit”.
In the case of `O=C(O)CN(CCOCCOCCN(CC(=O)O)CC(=O)O)CC(=O)O` [EGTA], the “inhibition by control in pilot screen” value (PLC-γ1 (D1165H) [2]; 10 mM, chelates Ca2+ cofactor) is reported as “Full inhibition”.
`Nc1nc2c(ncn2[C@@H]2O[C@H](COP(=O)(O)OP(=O)(O)OP(=O)(O)O)[C@@H](O)[C@H]2O)c(=O)[nH]1` [GTP] showed an IC50 (PLC-γ1 (D1165H) [1]; [6]) of 12.7 µM.
For `COc1ccc2c(c1)CC[C@@H]1[C@@H]2CC[C@]2(C)[C@@H](NCCCCCCN3C(=O)C=CC3=O)CC[C@@H]12` [Hit U73122], the “flagged as inhibitor in pilot screen” value (PLC-γ1 (D1165H) [2]; LOPAC1280 at 10 μM) is listed as “not flagged as an inhibitor”, the “inhibition of phospholipase activity” value (PLC-γ1) is listed as “does not inhibit” and the “inhibition of phospholipase activity” value (PLC-β2) is listed as “does not inhibit”. The “inhibition of phospholipase activity” value (PLC-δ1) was “does not inhibit”.
For `O=C1Nc2cc(Br)ccc2/C1=C1/Nc2ccccc2/C1=N\O` [Hit-1, 6-bromoindirubin-3′-oxime], the “solubility in aqueous buffer” value (Solubility) is listed as “poor solubility” and the cell permeability [3] is listed as “cell permeable”.
